Source: ChEMBL document CHEMBL1153795, “Aromatic cyclic peroxides and related keto-compounds from the Plakortis sp. component of a sponge consortium” (2009)
In brackets after ≈: the same amount, converted by molar mass. Activity calls are given as the source filed them. No cut-off for these calls is given here.

Assays:
Escherichia coli = test: Antibacterial activity against Escherichia coli after 24 hrs by broth macridilution method; type: functional, organism-based
Outline: (§1)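 Broth macrodilution in LB medium (10 g/L Bactotryptone, 5 g/L Bactoyeast, 10 g/L NaCl, pH 7.5). Inoculum was set to 0.5 McFarland (2 × 10^8 cfu/mL) at 530 nm, then diluted 1:4000 to 50 000 cfu/mL. Tubes held eleven 2-fold dilutions (512–[…] µg/mL final) and were incubated 24 h at 37 °C. MIC90 was taken as the lowest concentration with no visible growth.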

Staphylococcus aureus = test: Antibacterial activity against Staphylococcus aureus after 24 hrs by broth macridilution method; type: functional; outline: as §1
Candida albicans = test: Antifungal activity against Candida albicans after 24 hrs by broth macridilution method; type: functional, organism-based

CC(CCCCCCCCc1ccccc1)C[C@@]1(C)C[C@@H](C)[C@@](C)(O)OO1 (stereo partly specified)
Activity (Escherichia coli): inactive | MIC (Staphylococcus aureus): 64 µg/mL (≈ 170 µM) | Activity (Candida albicans): inactive

COC(=O)C[C@]1(O)OO[C@@](C)(C/C(C)=C/C=C/Cc2ccccc2)C[C@H]1C
Activity (Escherichia coli): inactive | Activity (Candida albicans): inactive

CC(=O)CC(C)CCCCCCCCc1ccccc1 (stereo unspecified)
Activity (Escherichia coli): inactive | Activity (Candida albicans): inactive

CC(CCCCCC/C=C/c1ccccc1)C[C@@]1(C)C[C@@H](C)[C@@](C)(O)OO1 (stereo partly specified)
Activity (Escherichia coli): inactive | Activity (Candida albicans): inactive

CC(=O)CC(C)CCCCCC/C=C/c1ccccc1 (stereo unspecified)
Activity (Escherichia coli): inactive | Activity (Candida albicans): inactive
